Data as given in ChEMBL document CHEMBL4312042, “In Silico Discovery of JMJD6 Inhibitors for Cancer Treatment” (ACS Med Chem Lett, 2019).
One block for each compound: values may come before it. Activity calls are given as the source filed them. The rule behind the calls is not given here.

Assays:
[1] = target: T1, Bifunctional arginine demethylase and lysyl-hydroxylase JMJD6 (Homo sapiens, UniProt Q6NYC1); assay: Inhibition of His-tagged JMJD6 (unknown origin) expressed in Escherichia coli BL21 (DE3) assessed as increase in H4 arginine 3 symmetrical dimethylation (H4R3me2s) content at 10 uM using core histone as substrate preincubated with enzyme for 10 mins followed by incubation with substrate for 1 hr by immunoblotting analysis
In short: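 Purified bacterially expressed JMJD6 incubated with core histones, with or without compound at 10 μM; product analysed by immunoblot for H4R3me2s with total histone H4 probed alongside.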

[2] = target: T2, Lysine-specific demethylase 4C (Homo sapiens) (UniProt Q9H3R0); assay: (§1) Inhibition of Flag-tagged KDM4C (unknown origin) expressed in Escherichia coli BL21 (DE3) assessed as formaldehyde release using core histone as substrate preincubated with enzyme for 10 mins followed by incubation with substrate for 1 hr measured following 2 hrs incubation with ammonium acetate/acetoacetanilide by fluorescence based analysis
T2 sequence (whole entry): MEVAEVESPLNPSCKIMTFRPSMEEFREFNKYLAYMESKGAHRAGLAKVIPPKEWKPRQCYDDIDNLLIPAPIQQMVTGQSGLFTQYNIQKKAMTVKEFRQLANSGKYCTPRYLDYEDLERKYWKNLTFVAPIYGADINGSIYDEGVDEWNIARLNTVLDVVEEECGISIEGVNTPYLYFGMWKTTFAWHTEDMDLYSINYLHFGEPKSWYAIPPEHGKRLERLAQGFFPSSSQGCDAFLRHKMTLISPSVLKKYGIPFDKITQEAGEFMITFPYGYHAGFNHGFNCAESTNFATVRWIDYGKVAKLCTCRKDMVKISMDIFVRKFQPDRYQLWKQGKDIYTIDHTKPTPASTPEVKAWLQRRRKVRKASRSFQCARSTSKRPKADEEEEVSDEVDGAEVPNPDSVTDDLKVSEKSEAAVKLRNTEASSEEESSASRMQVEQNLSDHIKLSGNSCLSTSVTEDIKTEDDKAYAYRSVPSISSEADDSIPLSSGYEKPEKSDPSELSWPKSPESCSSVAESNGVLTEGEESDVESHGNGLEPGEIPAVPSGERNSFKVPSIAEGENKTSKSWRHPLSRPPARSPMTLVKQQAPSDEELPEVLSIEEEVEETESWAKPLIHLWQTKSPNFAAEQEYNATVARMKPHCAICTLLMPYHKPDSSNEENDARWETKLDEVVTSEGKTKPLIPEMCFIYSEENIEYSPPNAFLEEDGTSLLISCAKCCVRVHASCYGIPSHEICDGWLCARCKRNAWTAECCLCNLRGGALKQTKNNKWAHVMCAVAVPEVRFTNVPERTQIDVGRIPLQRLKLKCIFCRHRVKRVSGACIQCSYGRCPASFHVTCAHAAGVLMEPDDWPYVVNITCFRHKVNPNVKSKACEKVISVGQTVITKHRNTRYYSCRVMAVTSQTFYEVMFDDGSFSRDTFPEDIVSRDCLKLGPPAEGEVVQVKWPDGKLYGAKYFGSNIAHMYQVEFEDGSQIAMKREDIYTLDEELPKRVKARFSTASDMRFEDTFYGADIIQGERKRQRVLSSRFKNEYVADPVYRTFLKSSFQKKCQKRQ

L02 = assay: Cytotoxicity in human LO2 cells assessed as reduction in cell proliferation incubated for 72 hrs by CellTiter 96 AQueous one solution cell proliferation assay; format: cell-based; details: l02, 72 h
[3] = target: T1, Bifunctional arginine demethylase and lysyl-hydroxylase JMJD6; assay: Inhibition of His-tagged JMJD6 (unknown origin) expressed in Escherichia coli BL21 (DE3) assessed as decrease in demethylase activity by measuring release of formaldehyde using core histone as substrate preincubated with enzyme for 10 mins followed by incubation with substrate for 1 hr measured following 2 hrs incubation with ammonium acetate/acetoacetanilide by fluorescence based analysis
In short: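 Bacterially expressed, purified JMJD6 mixed with core histones, with or without inhibitor across a concentration series; demethylation read as formaldehyde release; IC50 derived from the series; experiment run three times.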

[4] = target: T1, Bifunctional arginine demethylase and lysyl-hydroxylase JMJD6; assay: Inhibition of JMJD6 in human HeLa cells assessed as increase in HSP70R469me1 level at 10 uM incubated for 6 hrs by immunoblotting analysis; format: cell-based
In short: (§2)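 HeLa cells treated with or without compound at 10 μM for 6 h; lysates immunoblotted for H4R3me2s and HSP70R469me1.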

[5] = target: Lysine-specific demethylase 5C (Homo sapiens) (UniProt P41229); assay: as §1, with “KDM5C” for “KDM4C”
Sequence of Lysine-specific demethylase 5C (Homo sapiens) (P41229 whole entry): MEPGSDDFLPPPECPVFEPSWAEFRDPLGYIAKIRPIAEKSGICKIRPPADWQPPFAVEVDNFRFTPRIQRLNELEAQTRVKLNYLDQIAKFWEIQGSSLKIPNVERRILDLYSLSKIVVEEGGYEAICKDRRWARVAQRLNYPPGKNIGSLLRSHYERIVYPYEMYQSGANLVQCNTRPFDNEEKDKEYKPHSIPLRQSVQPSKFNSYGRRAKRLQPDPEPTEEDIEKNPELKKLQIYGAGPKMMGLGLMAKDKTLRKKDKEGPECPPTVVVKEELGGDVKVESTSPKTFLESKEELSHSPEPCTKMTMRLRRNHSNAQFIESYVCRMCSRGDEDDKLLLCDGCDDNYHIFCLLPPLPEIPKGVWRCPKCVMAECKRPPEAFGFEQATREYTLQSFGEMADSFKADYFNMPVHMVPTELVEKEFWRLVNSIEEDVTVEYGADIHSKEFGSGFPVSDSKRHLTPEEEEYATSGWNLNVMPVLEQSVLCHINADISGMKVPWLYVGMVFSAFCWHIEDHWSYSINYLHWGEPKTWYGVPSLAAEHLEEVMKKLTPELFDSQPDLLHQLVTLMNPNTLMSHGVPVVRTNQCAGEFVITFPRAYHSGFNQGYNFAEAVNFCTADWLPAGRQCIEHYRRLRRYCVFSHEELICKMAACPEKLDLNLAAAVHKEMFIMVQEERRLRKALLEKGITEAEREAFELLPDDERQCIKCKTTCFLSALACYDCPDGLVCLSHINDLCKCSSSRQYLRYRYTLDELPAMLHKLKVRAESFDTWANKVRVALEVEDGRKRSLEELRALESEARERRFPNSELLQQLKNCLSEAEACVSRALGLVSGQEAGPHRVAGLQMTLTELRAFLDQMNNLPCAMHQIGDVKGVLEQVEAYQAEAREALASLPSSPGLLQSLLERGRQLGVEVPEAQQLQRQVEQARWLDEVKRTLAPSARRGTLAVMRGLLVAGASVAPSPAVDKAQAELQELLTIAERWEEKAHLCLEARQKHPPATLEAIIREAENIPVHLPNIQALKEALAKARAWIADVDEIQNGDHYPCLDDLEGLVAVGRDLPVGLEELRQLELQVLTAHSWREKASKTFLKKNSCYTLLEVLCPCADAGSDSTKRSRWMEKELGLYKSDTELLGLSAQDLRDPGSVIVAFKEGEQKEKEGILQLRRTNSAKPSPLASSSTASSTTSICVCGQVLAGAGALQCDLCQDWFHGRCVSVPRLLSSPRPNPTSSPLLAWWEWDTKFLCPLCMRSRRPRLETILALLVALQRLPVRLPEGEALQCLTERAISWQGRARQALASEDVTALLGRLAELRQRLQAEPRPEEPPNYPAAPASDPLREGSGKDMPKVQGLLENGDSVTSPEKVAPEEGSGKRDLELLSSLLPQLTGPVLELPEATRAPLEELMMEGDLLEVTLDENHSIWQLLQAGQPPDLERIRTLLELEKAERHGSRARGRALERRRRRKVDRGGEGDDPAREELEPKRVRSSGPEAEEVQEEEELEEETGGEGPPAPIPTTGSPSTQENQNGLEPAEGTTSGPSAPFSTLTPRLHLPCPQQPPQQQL

[6] = target: T1, Bifunctional arginine demethylase and lysyl-hydroxylase JMJD6; assay: Binding affinity to immobilized His-tagged JMJD6 (unknown origin) expressed in Escherichia coli BL21 (DE3) by biacore-binding assay
[7] = target: T3, Lysine-specific demethylase 3A (Homo sapiens) (UniProt Q9Y4C1); assay: as §1, with “KDM3A” for “KDM4C”
T3 sequence (whole entry): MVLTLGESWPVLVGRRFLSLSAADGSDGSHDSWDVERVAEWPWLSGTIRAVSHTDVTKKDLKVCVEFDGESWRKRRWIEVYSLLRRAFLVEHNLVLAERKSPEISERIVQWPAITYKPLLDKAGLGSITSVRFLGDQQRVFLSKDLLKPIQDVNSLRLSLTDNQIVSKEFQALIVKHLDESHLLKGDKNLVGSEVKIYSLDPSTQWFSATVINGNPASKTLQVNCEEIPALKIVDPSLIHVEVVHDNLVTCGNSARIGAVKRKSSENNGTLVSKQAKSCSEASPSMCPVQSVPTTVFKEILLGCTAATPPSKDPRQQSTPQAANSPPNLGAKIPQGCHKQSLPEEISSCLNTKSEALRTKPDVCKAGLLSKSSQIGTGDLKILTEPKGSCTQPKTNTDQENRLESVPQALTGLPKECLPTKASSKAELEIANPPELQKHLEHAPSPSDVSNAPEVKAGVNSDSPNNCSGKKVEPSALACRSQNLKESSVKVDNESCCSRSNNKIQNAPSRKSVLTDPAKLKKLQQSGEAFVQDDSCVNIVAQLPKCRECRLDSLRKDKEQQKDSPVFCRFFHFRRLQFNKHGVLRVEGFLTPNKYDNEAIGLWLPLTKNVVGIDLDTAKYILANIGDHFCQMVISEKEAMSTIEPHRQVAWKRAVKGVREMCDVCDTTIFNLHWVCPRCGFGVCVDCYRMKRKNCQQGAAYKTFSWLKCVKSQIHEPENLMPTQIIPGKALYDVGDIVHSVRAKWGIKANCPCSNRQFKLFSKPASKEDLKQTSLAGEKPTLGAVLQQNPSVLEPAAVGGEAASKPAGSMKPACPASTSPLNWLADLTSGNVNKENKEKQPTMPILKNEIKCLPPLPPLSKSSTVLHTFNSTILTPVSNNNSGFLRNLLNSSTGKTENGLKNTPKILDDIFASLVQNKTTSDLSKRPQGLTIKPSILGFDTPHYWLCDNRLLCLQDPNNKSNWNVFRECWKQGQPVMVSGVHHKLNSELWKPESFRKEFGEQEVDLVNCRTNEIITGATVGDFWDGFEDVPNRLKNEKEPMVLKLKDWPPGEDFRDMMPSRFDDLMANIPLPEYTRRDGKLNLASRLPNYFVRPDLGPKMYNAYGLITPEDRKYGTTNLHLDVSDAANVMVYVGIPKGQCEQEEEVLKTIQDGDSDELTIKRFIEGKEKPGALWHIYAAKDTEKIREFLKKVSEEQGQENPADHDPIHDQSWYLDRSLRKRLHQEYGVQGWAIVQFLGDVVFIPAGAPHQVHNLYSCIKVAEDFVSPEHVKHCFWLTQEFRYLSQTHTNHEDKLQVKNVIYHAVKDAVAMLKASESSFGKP

[8] = target: T1, Bifunctional arginine demethylase and lysyl-hydroxylase JMJD6; assay: Inhibition of JMJD6 in human HeLa cells assessed as H4R3me2S level at 10 uM incubated for 6 hrs by immunoblotting analysis; format: cell-based; in short: as §2
[9] = target: Histone lysine demethylase PHF8 (Homo sapiens) (UniProt Q9UPP1); assay: as §1, with “PHF8” for “KDM4C”
Sequence of Histone lysine demethylase PHF8 (Homo sapiens) (Q9UPP1 whole entry): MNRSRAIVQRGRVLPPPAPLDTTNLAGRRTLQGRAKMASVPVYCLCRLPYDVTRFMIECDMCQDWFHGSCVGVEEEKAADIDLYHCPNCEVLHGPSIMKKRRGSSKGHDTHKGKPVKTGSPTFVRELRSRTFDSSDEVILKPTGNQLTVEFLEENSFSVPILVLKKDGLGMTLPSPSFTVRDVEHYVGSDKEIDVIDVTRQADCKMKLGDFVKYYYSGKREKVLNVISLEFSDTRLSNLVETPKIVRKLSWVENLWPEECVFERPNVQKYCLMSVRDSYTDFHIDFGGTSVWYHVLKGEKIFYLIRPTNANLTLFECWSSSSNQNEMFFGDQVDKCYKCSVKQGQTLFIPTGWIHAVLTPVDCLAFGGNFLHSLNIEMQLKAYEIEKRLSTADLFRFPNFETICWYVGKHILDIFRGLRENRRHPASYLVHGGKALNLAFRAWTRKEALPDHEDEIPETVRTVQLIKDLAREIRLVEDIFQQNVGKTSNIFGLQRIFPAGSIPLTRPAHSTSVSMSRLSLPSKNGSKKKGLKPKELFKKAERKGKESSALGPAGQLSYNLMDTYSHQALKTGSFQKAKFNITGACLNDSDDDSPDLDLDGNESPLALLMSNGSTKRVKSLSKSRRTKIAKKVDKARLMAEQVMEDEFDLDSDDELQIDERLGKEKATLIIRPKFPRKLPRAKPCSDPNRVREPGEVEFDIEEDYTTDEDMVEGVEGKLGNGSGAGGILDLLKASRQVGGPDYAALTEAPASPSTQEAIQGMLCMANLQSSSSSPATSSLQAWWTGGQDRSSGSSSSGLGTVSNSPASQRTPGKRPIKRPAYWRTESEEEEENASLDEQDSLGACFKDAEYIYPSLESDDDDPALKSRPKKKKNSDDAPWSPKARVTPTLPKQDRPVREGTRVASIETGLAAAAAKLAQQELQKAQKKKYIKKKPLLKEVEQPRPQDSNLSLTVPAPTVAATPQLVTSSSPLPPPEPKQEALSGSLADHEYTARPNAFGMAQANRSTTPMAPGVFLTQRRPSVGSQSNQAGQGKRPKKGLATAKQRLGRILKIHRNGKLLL

inhibition [1]: Active
SMILES: COc1ccc2oc(=O)c(-c3csc(C)n3)cc2c1

inhibition [1]: Active
SMILES: CCOC(=O)c1csc(NC(=O)c2cc(C)on2)n1

Further lines, the compound ahead of its results:

SMILES: COCCN1CCOc2nc3c(C)cccc3cc2C1
inhibition [1]: Active

SMILES: Cc1ccc2oc(=O)c(-c3nc4cnccc4[nH]3)cc2c1
inhibition [2]: inactive
Activity (L02): Non-Toxic
IC50 [3]: 220 nM
inhibition [1]: Active
inhibition [4]: Active
inhibition [5]: inactive
Activity [6]: Active
inhibition [7]: inactive
inhibition [8]: inactive
inhibition [9]: inactive

SMILES: COCCn1cc(OC(C)=O)c2c1nc(C)n1c3ccccc3nc21
inhibition [1]: Active
